Experimental findings from ChEMBL document CHEMBL4138205, “Oxazole-Containing Diterpenoids from Cell Cultures of Salvia miltiorrhiza and Their Anti-HIV-1 Activities” (J Nat Prod, 2017) are described below.

The structures appear in SMILES notation. Activity calls are given as the source filed them. The rule behind the calls is not given here.

In data set [1] the test system is Human immunodeficiency virus 1. Put plainly: Antiviral activity against wild-type VSV-G pseudotyped HIV1 infected in HEK293 cells at 10 uM pretreated for 15 mins followed by viral infection measured after 48 hrs by luciferase reporter gene assay relative to control. The conditions noted are these: Human immunodeficiency virus 1, HEK293. In kind it is functional. Summed up: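 Single-concentration screen: compound at final 10 μM added to HEK 293T cells 15 min before VSV-G/HIV-1 infection; cell lysate luciferase measured 48 h postinfection and infectivity expressed relative to equal-volume DMSO solvent control.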

In a further data set the test system is Murine leukemia virus. Put plainly: Antiviral activity against wild-type VSV-G pseudotyped MLV infected in HEK293 cells pretreated for 15 mins followed by viral infection measured after 48 hrs by luciferase reporter gene assay. In kind it is functional, organism-based.
Data set [2] deals with Human immunodeficiency virus 1. Put plainly: Antiviral activity against wild-type VSV-G pseudotyped HIV1 infected in HEK293 cells assessed as time of 50% failure at 1 uM measured at 48 hrs post infection by luciferase reporter gene assay. The data set is classed as functional. Summed up: (§1)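 Time-of-addition: HEK 293T infected with VSV-G/HIV-1, then compounds added at successive time points after infection (test compound final 0.1 μM; AZT, EFV, RAL final 1 μM); lysate luciferase read at 48 h postinfection; infectivity (%) versus untreated control.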
In general terms: A reporter such as luciferase makes a cellular process visible.

Data set [3] relates to Human immunodeficiency virus 1. Put plainly: Antiviral activity against HIV1 pNL4-3 infected in HEK293 cells assessed as reduction in viral transcription by measuring decrease in luciferase activity at 1 uM after 20 hrs by luciferase reporter gene assay. In kind it is functional, organism-based. The procedure, abridged:
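HEK 293T cells transiently transfected with the pNL4-3.luc.R−E− HIV-1 reporter plasmid (luciferase gene) for 4 h. The test compound was then added at 0.001−1 μM final and incubated for an additional 20 h. Luciferase activity was read 24 h post-transfection as a measure of viral gene expression; n = 2.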

Data set [4] has as its system Human immunodeficiency virus 1. Put plainly: Antiviral activity against wild-type VSV-G pseudotyped HIV1 infected in HEK293 cells pretreated for 15 mins followed by viral infection measured after 48 hrs by luciferase reporter gene assay. In kind it is functional, organism-based. The conditions noted are these: Human immunodeficiency virus 1, HEK293.
In data set [5] the target is T1, Protein Tat (Human immunodeficiency virus type 1 group M subtype B (isolate HXB2)(HIV-1)) (UniProt P04608).
T1 sequence (whole entry): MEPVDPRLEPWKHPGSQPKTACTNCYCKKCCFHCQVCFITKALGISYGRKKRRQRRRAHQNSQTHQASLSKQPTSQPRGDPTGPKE
Put plainly: Inhibition of HIV1 Tat-mediated LTR transcriptional activity expressed in HEK293 cells after 48 hrs by dual-luciferase reporter gene assay. In kind it is cell-based. The conditions noted are these: Human immunodeficiency virus 1. The procedure, abridged: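 HEK 293T cotransfected 4 h with 100 ng pLTR-Luc, 70 ng pcDNA3.1-Tat and 2 ng pSV40-Renilla, then cultured with compound; lysate luciferase activities read 48 h post-transfection by dual-luciferase assay; n = 2.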

The test system of data set [6] is Human immunodeficiency virus 1. Put plainly: Antiviral activity against HIV1 NL4-3 infected in human MT2 cells measured after 72 hrs post infection by fluorAce beta-galactosidase reporter gene assay. In kind it is functional, organism-based. Particulars: Human immunodeficiency virus 1, NL4-3, MT2, 72 h. The procedure, abridged:
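MT-2 cells (RPMI 1640, 10% FBS) in 384-well format infected with HIV-1 NL4-3 carrying a β-galactosidase reporter at MOI 0.01; compounds added in DMSO; β-Gal expression read at 72 h postinfection by FluorAce β-Gal reporter assay; n = 2.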

Data set [7] has as its system Human immunodeficiency virus 1. Put plainly: Antiviral activity against wild-type VSV-G pseudotyped HIV1 infected in HEK293 cells assessed as time of 50% failure at 0.1 uM measured at 48 hrs post infection by luciferase reporter gene assay. The data set is classed as functional. The procedure, abridged:
as §1

Another data set deals with HEK293. Put plainly: Effect on renilla luciferase expression in HEK293 cells up to 1 uM after 24 hrs by luciferase reporter gene assay. In kind it is ADME, cell-based. The conditions noted are these: human, hek293, 24 h. The procedure, abridged: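 A plasmid encoding Renilla luciferase (pSV40-Renilla) was transiently transfected into HEK 293T cells for 4 h. Cells were then cultured with the test compound at the indicated concentrations, and Renilla luciferase activity in cell lysates was measured 24 h post-transfection as a control for gene translation; n = 2.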

Data set [8] has as its system Human immunodeficiency virus 1. Put plainly: Antiviral activity against HIV1 pNL4-3 infected in HEK293 cells assessed as reduction in viral transcription by measuring decrease in luciferase activity after 20 hrs by luciferase reporter gene assay. The data set is classed as functional, organism-based. The procedure, abridged:
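HEK 293T transiently transfected with pNL4-3.luc.R−E− for 4 h, then treated with compound (0.001−1 μM range; AZT, EFV, RAL 1 μM) for a further 20 h; luciferase activity then measured as read-out of viral gene expression; n = 2.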

The test system of data set [9] is Human immunodeficiency virus 1. Put plainly: Antiviral activity against HIV1 infected in HEK293 cells assessed as inhibition of basal LTR transcription after 48 hrs by dual-luciferase reporter gene assay. In kind it is functional, organism-based. The procedure, abridged: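 HEK 293T cotransfected 4 h with 100 ng pLTR-Luc and 2 ng pSV40-Renilla (no Tat), then compound added; firefly and Renilla luciferase in lysates measured 48 h post-transfection by dual-luciferase assay; n = 2.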

Data set [10] relates to Human immunodeficiency virus 1. Put plainly: Antiviral activity against VSV-G pseudotyped HIV1 infected in human MT2 cells pretreated for 15 mins followed by viral infection measured after 48 hrs by luciferase reporter gene assay. Particulars: Human immunodeficiency virus 1, MT2. In kind it is functional, organism-based.

What is called inhibition is the drop in the measured response relative to a control, in per cent. As a reminder, the IC50 is the point on the concentration scale where inhibition reaches its midpoint.

Consider `Cc1nc2c(o1)c1c(C)coc1c1ccc3c(C)cccc3c12`, for which, in [1], the inhibition at 10 µM was 17.4%.

Take `C[C@H]1COc2c1c1ocnc1c1c3c(ccc21)C(C)(C)CCC3`: the inhibition at 10 µM in [1] worked out at 18.7%.

With `Cc1nc2c(o1)c1c(c3ccc4c(c32)CCCC4(C)C)OC[C@@H]1C`, the inhibition at 10 µM in [1] was 18.3%.

Take `O=C1Nc2ccc(Cl)cc2[C@@](C#CC2CC2)(C(F)(F)F)O1` [EFAVIRENZ]: the IC50 in the data set with Murine leukemia virus was greater than 10000 nM. Also, in data set [2], the FT50 came to 10.1 h. Besides, the inhibition at 10 µM in data set [1] was 100%. In addition, the result in data set [3] was inactive.

As for `Cc1cccc2c1ccc1c3c(c4ocnc4c12)[C@@H](C)CO3`, the IC50 in the data set on Murine leukemia virus was found to be 150 nM; in [4], 30 nM; in [6] it was 5.4 µM; in data set [10] it was 30 nM. Further, the inhibition entry in data set [5] and in [9] was “Dose-dependent effect” each time. For the same compound, the FT50 result in data set [7] was “<=20 hr”. The Activity result with HEK293 was “Non-Toxic”; in data set [8], “Dose-dependent effect”. For the same compound, in [1], the inhibition at 10 µM is 76.7%.

As to `Cc1nc2c3c(c4ccc5c(c4c2o1)CCCC5(C)C)OC[C@@H]3C`, the inhibition at 10 µM in [1] is 11.2%.

In the case of `Cc1cccc2c1ccc1c3c(c4oc(Cc5ccccc5)nc4c12)[C@@H](C)CO3`, the IC50 in data set [4] turned out to be 1200 nM. The inhibition at 10 µM in data set [1] is 62.1%.

For `Cc1nc2c(o1)c1c(c3ccc4c(C)cccc4c32)OC[C@@H]1C`, in data set [1], the inhibition at 10 µM was determined as 2.82%.

As to `Cc1nnc(C(=O)NC(C)(C)c2nc(C(=O)NCc3ccc(F)cc3)c(O)c(=O)n2C)o1` [RALTEGRAVIR], the FT50 in data set [2] is 12 h. Moreover, the result in data set [3] was inactive.

For the compound `Cc1cn([C@H]2C[C@H](N=[N+]=[N-])[C@@H](CO)O2)c(=O)[nH]c1=O` [ZIDOVUDINE], the FT50 in data set [2] turned out to be 7.7 h. Also, the outcome in data set [3] was inactive.
